Compound activity: PubChem, several laboratories
The list is not random: actives were taken first. Their share in the collection is about 2.8%.
Rtt109 Vps75: blocks Candida albicans Rtt109/Vps75 acetyltransferase activity; purified Rtt109/Vps75, ThioGlo CoA-SH fluorescence, 4 h; inhibition, % at 34.9 µM; 0.16% of 330,000 active; AID 540336;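 active = inhibition of at least 50% in every replicate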
T cell HTS: T cell immune modulation candidate | 2C CD8+ T cell-vesicle binding, flow cytometry; active compounds read low | response (vesicle binding), % at 7 µM | 0.068% of 330,000 active | AID 2052;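 active = response, share of CD8 T cells binding vesicles, and their 90th percentile fluorescence all below set limits, cut at about 80% in these data, passing the limit was not always enough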;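 also: values below 100% mean blocked vesicle binding to the CD8+ T cells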
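Material: 2C TCR transgenic mouse naive CD8+ T cells, MACS-purified. Also added: QL9-charged Drosophila Ld/ICAM-1/B7-1 vesicles. Timing: binding 1.5 h at 37 °C. Measured by: high-throughput flow cytometry with anti-B7-1 and anti-CD8 staining. Read-out: percent CD8+ FL2 mean versus row control. Controls: Unloaded micro-vesicles (low), QL9 vesicles with 0.7% DMSO (high).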
NR3A LBD binder: NR3A (human) ligand-binding domain modulation; Tm shift relative to glycine control, % at 25 µM; NR3A LBD differential scanning fluorimetry, Tm shift; 0% = protein alone, 100% = glycine-bound protein; 2.5% of 340,000 active;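 active = melting temperature shift of at least 10% of the positive control shift, at one fixed dose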
GASC-1 inh: inhibitors of human GASC-1 (JMJD2C) demethylase | Q9H3R0 | GST-JMJD2C(1-420) H3K9me3 demethylation, DELFIA europium | inhibition, % at 2.35 µM | 0.069% of 330,000 active;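 active = more than half of a compound's replicate wells show inhibition beyond 50%, single wells judged on their own value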;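 also: signal counts dimethyl H3K9 product captured on neutravidin plate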
Target sequence (Q9H3R0 1-420 limits assumed): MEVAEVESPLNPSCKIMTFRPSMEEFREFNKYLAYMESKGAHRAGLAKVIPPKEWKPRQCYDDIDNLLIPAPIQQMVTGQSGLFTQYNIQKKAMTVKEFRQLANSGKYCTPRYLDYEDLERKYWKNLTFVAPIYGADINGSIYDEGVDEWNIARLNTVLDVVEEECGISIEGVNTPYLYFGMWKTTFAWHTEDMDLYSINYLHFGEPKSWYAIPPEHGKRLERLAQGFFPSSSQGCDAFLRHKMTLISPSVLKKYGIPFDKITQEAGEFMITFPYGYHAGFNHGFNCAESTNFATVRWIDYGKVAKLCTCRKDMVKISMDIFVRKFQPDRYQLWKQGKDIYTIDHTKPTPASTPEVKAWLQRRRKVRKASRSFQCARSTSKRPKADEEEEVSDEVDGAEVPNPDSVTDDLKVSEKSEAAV
Large screens that a line does not name were inactive; ! = a repeat was not active.

O=C(O)c1ccc(N/N=C/c2cc3cc4c(cc3nc2Cl)OCCO4)cc1	none
O=C(Cc1ccccc1Cl)N1CCN(c2ncccn2)CC1	Rtt109 Vps75 inconclusive, NR3A LBD binder 12
Nc1c(S(=O)(=O)c2ccccc2)c2nc3ccccc3nc2n1/N=C/c1ccco1	NR3A LBD binder 13
Cc1cc(C)c(C#N)c(SCCS(=O)(=O)Cc2ccc(Cl)cc2)n1	NR3A LBD binder 18
COc1ccc(OC)c(NC(=O)c2cc3oc4ccccc4c3cc2O)c1	NR3A LBD binder 130.0
CN(C)C=NC(=O)c1ccc([N+](=O)[O-])c(CS(=O)(=O)c2ccc(Cl)cc2)c1	NR3A LBD binder 12.5
CC1=NN(c2ccc(Cl)cc2)C(=O)/C1=C\c1cccn1-c1ccc(S(N)(=O)=O)cc1	NR3A LBD binder 22
Cc1ccccc1OCC(=O)OCC(=O)Nc1ncc(Cl)c(C)c1Cl	none (no result: GASC-1 inh)
CC1CCCCC1NC(=O)c1cccc(N2C(=O)C3C4C=CC(C4)C3C2=O)c1 (stereo unspecified)	none
CCCCOc1ccc(OCCCC)c2c1NC1(N2)C(=O)N(C(C)=O)c2ccccc21	NR3A LBD binder 13 (no result: Rtt109 Vps75)
CCN(CC)S(=O)(=O)c1cccc(C(=O)OCC(=O)NCCN2C(=O)CSC2=O)c1	none
COc1ccc(/C=C/c2nc(-c3ccccc3O)n[nH]2)cc1	NR3A LBD binder 40
COc1cccc(/C=N/Nc2nc(Nc3ccc([N+](=O)[O-])cc3)nc(N3CCCC3)n2)c1O	NR3A LBD binder 22.8
CCOc1ccc(C(=O)N/N=C/c2ccc(SC)cc2)cc1	none
COc1ccc(C)cc1NC(=O)Cn1c(=O)oc2ccccc21	none
COc1ccc(/C=C2/C(=O)C(C)(C(C)C)CCC2C)cc1 (stereo unspecified)	NR3A LBD binder 10
CCn1nc(C(=O)OC(C(=O)c2c[nH]c3ccccc23)c2ccccc2)c2ccccc2c1=O (stereo unspecified)	NR3A LBD binder 20 (no result: T cell HTS)
CN(CCc1ccccn1)C1CC(=O)N(c2ccc(Cl)cc2)C1=O (stereo unspecified)	NR3A LBD binder 14.2
Nc1cc(C(=O)OCC(=O)NNC(=O)c2ccccc2)ccc1Cl	none
COCCNC(=S)N/N=C(\C)c1ccc2cc(OC)ccc2c1	none
COc1ccc(NC(=O)O/N=C/c2ccncc2)cc1	none (no result: Rtt109 Vps75)
CN(C)S(=O)(=O)c1cccc(COC(=O)CNC(=O)c2ccc(Br)o2)c1	none (no result: T cell HTS, GASC-1 inh)
Cc1ccccc1C(=O)c1cccn1CC(=O)NCc1cccc(Cl)c1	none
COc1cc(/C=C/C(O)=C/C(=O)/C=C/c2ccc(O)cc2)ccc1O	NR3A LBD binder 23
C#CCOCCOCCOCCNc1nc(N2CCN(C(=O)C([C@@H](C)O)n3cc([C@@H](N)CCCCN)nn3)CC2)nc(N2CCN(C(=O)[C@H](CCCCN)n3cc([C@@H](N)CC(N)=O)nn3)CC2)n1 (stereo partly specified)	Rtt109 Vps75 91
COc1ccc(Cc2n[nH]c(=S)n2NC(=O)Nc2ccc(Cl)c(Cl)c2)cc1	NR3A LBD binder 15 (no result: GASC-1 inh)
CN(CC(=O)Nc1ccc(S(=O)(=O)N2CCCC2)cc1)Cc1ccc(Cl)cc1Cl	none
O=C(Nc1ccc(O)cc1)c1cccc(Oc2ccc([N+](=O)[O-])cc2)c1	NR3A LBD binder 32
CSc1ccccc1NC(=O)Nc1ccc(F)c(Cl)c1	NR3A LBD binder 42
O=C(/C=C/c1ccccc1Cl)Nc1ccccc1	NR3A LBD binder 20
COc1ccc2cc(C(=O)Nc3ccccc3)sc(=O)c2c1OC	NR3A LBD binder 21.9
CC(C)CCC(O)(CCC(C)C)C(=O)NN1CCCCC1	none
CCCc1nn(C)c(C(=O)Nc2ccc3ccccc3c2)c1Cl	NR3A LBD binder 17.1
CCO/C=N/Nc1nc(C(F)(F)F)nc2c1cnn2Cc1ccccc1	NR3A LBD binder 13
COc1ccc2cc(C(=O)Nc3ccc(S(N)(=O)=O)cc3)sc(=O)c2c1OC	NR3A LBD binder 22.5
Cc1ccc(NC(=O)c2cc(S(=O)(=O)Nc3ccc(C)cc3)cs2)cc1	NR3A LBD binder 27
CCOC(=O)c1sc(NC(=O)CSc2nc(-c3ccco3)cc(C(F)(F)F)n2)c(C(=O)OCC)c1C	none (no result: T cell HTS, GASC-1 inh)
COc1cc(C(=O)CCN2CCC(c3ccccc3)C2)cc(OC)c1OC (stereo unspecified)	Rtt109 Vps75 95
CC(C)(O)C#Cc1ccc(CNC[C@H]2O[C@@H](n3cnc4c(N)ncnc43)[C@H](O)[C@@H]2O)s1	NR3A LBD binder 13 (no result: T cell HTS, GASC-1 inh)
Cc1ccc(CN(C)C(=O)c2ccc(S(=O)(=O)N(C)c3ccccc3)cc2)o1	NR3A LBD binder 22 (no result: T cell HTS, GASC-1 inh)
Cc1ccc(S(=O)(=O)N(C)CC(=O)NNC(=O)CCS(=O)(=O)c2ccccc2)cc1	none
CCN(CC)c1nc2c(c(=O)[nH]c(=O)n2C)n1CCOc1ccccc1	Rtt109 Vps75 58
CCOc1ccc(C(=O)COC(=O)Cn2cnc3c2c(=O)n(C)c(=O)n3C)cc1	none
COc1ccc(/C=N/NS(=O)(=O)c2ccccc2)cc1OS(=O)(=O)c1ccccc1	none
Brc1ccc(-c2ccc(/C=N/Nc3nc4ccccc4[nH]3)o2)cc1	NR3A LBD binder 31
Cc1cc(C)cc(NC(=O)C(Sc2ncnc3ccccc23)c2ccccc2)c1 (stereo unspecified)	none
N=c1nc(-c2ccccc2)ccn1O	GASC-1 inh 53
O=C(NNc1ccc(C(F)(F)F)cc1[N+](=O)[O-])c1ccc(NS(=O)(=O)c2ccc(F)cc2)cc1	NR3A LBD binder 22.2
COc1cc(/C=C/C(=O)NC(=O)c2ccccc2O)ccc1O	none
CC(C)(C)NC(=O)C(c1ccc(-c2ccccc2)cc1)N(C[C@H]1CC[C@@H]([C@@H]2CC[C@H](CO)O2)O1)C(=O)c1ccc(-c2ccccc2)cc1 (stereo partly specified)	NR3A LBD binder 30 (no result: T cell HTS, GASC-1 inh)
C/C(=N\Nc1nc(C)cc(-c2ccccc2)n1)c1ccccc1	none
O=C(Nc1ccc(S(=O)(=O)N2CCOCC2)cc1)c1cc(-c2ccccc2O)n[nH]1	NR3A LBD binder 27
N=C1S/C(=C\c2cccc3ccccc23)C(=O)N1c1ccc(F)cc1	NR3A LBD binder 11
Cc1cc(C(=O)OCC(=O)Nc2cccc(S(=O)(=O)N(C)C)c2)c2ccccc2n1	none
O=c1oc2ccccc2cc1-c1csc(Nc2nc3ccc(F)cc3s2)n1	none (no result: Rtt109 Vps75, NR3A LBD binder)
N#CCCN(C(=S)NC(=O)C1CCCCC1)c1ccccc1F	none
Cc1ccc(NC(=O)O/N=C/c2ccc(Br)cc2)cc1	none
COc1ccccc1OCc1nnc(SCC(=O)Nc2ccc(N3CCOCC3)cc2)n1C	none
COc1cc(/C=N/N=C(/N)c2nonc2N)cc(Br)c1OCc1ccccc1C	NR3A LBD binder 15.1
CC(=O)c1ccc(N2CCN(CC(=O)Nc3ccccc3C(=O)NC3CC3)CC2)c(F)c1	none
CCOC(=O)Nc1nc2ccc(Cn3cccc3)cc2[nH]1	none (no result: T cell HTS, GASC-1 inh)
CCN(CC(=O)Nc1ccc2c(c1)OCCO2)C(=O)CCc1ccccc1Cl	none
Cc1cc(S(=O)(=O)NCc2ccccc2)ccc1OCC(=O)Nc1cccc([N+](=O)[O-])c1	NR3A LBD binder 11.0
